# Screening data: PubChem BioAssay, several laboratories
# Rows were chosen to be rich in hits. Some 2.1% of all compounds tested hit in one or more screens of this group.
# LMPTP inh: LMPTP (human) inhibition. P24666. recombinant LMPTP-A, OMFP fluorogenic substrate, fluorescence intensity. inhibition, % at 20 µM. 360,000 tested, 0.22% active;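 active = compounds that cut the enzyme signal by at least half of the control window in the single-dose screen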;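 also: plate controls were DMSO wells with enzyme plus substrate for no effect and substrate without enzyme for full effect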
#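 Test system: LMPTP-A, protein tyrosine phosphatase of low molecular weight; Input: 0.625 nM enzyme; Incubation: 50 min dark incubation at room temperature; Signal: endpoint fluorescence intensity from OMFP dephosphorylation; Read-out basis: % inhibition versus control wells.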
# STEP block: STEP (human) phosphatase inhibition | AID 588621 | inhibition, % at 20 µM | 360,000 tested, 0.25% active | recombinant STEP, OMFP fluorogenic substrate, fluorescence;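 active = inhibition at 20 µM, scaled per plate between control wells, above about 37%, limit read from the data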;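 also: 0% = DMSO with enzyme and substrate and 100% = substrate only without enzyme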
#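 System: isolated STEP enzyme; schedule: 20 min enzyme reaction at room temperature, protected from light; medium: Bis-Tris buffer pH 6.0, 2.5 mM DTT, 0.005% Tween 20; signal: fluorescence, 480/540 nm; dosing: single compound dose of 20 µM, 1% DMSO final; also added: OMFP substrate, 25 µM final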
# DNMT1 inh: DNMT1 (human) enzyme inhibition; P26358; DNMT1 molecular beacon, Hinp1I cleavage, fluorescence; inhibition (reported as % activation of signal), % at 10 µM; 360,000 tested, 0.83% active; in the data active = inhibition above about 50%
# Target sequence (P26358 504-1616 limits assumed): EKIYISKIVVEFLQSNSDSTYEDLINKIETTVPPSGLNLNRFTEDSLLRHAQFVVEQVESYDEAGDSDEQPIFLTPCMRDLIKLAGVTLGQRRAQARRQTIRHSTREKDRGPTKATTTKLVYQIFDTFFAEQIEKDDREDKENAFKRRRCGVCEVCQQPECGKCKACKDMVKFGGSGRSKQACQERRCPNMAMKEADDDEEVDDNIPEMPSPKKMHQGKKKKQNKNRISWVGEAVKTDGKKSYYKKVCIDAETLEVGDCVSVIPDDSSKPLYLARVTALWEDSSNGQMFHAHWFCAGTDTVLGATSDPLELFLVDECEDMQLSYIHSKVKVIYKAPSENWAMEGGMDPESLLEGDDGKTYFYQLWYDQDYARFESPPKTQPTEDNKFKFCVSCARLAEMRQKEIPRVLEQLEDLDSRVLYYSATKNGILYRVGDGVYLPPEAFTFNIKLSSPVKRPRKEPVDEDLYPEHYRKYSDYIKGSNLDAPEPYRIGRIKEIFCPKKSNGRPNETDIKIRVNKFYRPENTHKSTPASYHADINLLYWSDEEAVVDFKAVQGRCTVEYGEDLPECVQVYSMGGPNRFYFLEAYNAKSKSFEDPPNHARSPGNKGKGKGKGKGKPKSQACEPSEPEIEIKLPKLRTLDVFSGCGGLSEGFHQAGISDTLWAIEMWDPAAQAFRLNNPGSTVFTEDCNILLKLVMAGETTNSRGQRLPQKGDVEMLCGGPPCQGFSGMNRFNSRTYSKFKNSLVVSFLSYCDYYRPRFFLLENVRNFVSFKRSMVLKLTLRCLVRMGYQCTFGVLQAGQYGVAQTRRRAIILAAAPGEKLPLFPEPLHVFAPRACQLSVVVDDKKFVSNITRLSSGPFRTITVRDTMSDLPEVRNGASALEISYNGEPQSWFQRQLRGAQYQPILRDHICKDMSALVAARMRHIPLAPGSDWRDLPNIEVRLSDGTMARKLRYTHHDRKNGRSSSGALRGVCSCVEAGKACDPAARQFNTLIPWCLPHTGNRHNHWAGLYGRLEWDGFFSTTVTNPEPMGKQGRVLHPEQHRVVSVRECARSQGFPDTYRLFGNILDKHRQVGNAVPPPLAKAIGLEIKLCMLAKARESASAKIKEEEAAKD
# SUMO1 PPI mod: SUMO1-SIM interaction modulation | SUMO1 binding to a labelled peptide, TR-FRET, 1 h | inhibition, % at 20 µM | 360,000 tested, 0.33% active; in the data active = inhibition above about 37%
# Scp1 inh: Scp-1 (human) phosphatase inhibition. AID 493091. inhibition, % at 20 µM. Recombinant Scp1, phosphopeptide, malachite green phosphate absorbance. Q9GZU7. 340,000 tested, 0.88% active;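 active = inhibition above about 50% at 20 µM, limit read from the data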;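 also: plate controls were DMSO wells with enzyme for no effect and wells lacking enzyme for full effect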
#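 Test system – truncated SCP-1 phosphatase (76-261aa) · Reagent – Phosphorylated 17-residue peptide substrate · Incubation – 45 min room-temperature reaction, 5 min colour, 30 min stabiliser · Detection – colorimetric phosphate reagent with accelerator and stabiliser, absorbance at 630 nm · Measure – % inhibition at 20 µM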
# GRK2 aptamer HTS: human GRK2 inhibition via aptamer displacement; P25098; bead flow cytometry, FAM-aptamer displacement from GRK2; inhibition of aptamer binding, % at 10 µM; 330,000 tested, 0.59% active;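 active = inhibition of aptamer binding above 40%, roughly 3 SD of noise, on plates passing a quality check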;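 also: median bead fluorescence of bound FAM aptamer so fluorescent compounds give negative values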
# An asterisk follows results filed as active; / = no result shown.
SMILES,LMPTP inh,STEP block,DNMT1 inh,SUMO1 PPI mod,Scp1 inh,GRK2 aptamer HTS
CCOC(=O)c1c2c(n(-c3ccc(OC)cc3)c1C)C(=O)C(=O)c1ccccc1-2,21,8,86*,13,-13,/
Oc1ccc2ccccc2c1/C=N/Nc1ccccc1,0,52*,-27,-3,-17,1
COC1=CC(=O)OC(c2ccc(C(F)(F)F)cc2)C1 (centres undefined),-1,/,/,2,/,/
Cc1ccc(CNC(=O)CSc2nc(=O)n3ccc(C)cc3n2)cc1,4,-5,8,7,/,/
CC(C)(C)C(=O)NC(=S)NNC(=O)c1sc2ccccc2c1Cl,0,2,-4,-1,-13,49*
O=C1NN(c2cccc(Br)c2)C(=O)/C1=C/c1ccc(-c2cc([N+](=O)[O-])ccc2O)o1,77*,70*,53*,102*,99*,0
COC(=O)[C@]12CCCCC=C1N(Cc1ccc3c(c1)OCO3)C(=O)[C@H](CC(=O)NCc1ccc(OC)c(OC)c1)C2,0,/,/,0,/,/
C=C1CCN(Cc2ccccc2)S(=O)(=O)c2ccccc21,0,1,3,0,-3,2
CCCc1c(C(=O)N/N=C(\CC)c2ccccc2)nnn1-c1nonc1N,-1,-1,21,-2,/,/
C[C@H](CO)N1C[C@H](C)[C@@H](CN(C)C(=O)NC2CCCCC2)Oc2ccc(NS(=O)(=O)c3cn(C)cn3)cc2C1=O,0,-2,7,1,25,5
CC[C@]12C(=O)N(C)C[C@H]([C@@H]3C(=O)N(Cc4ccccc4)C(=O)[C@@H]31)N2C(=O)c1ccc(C(F)(F)F)cc1,/,/,/,/,-4,/
O=S(=O)(c1ccc2ccccc2c1)N1CCCCCC1,1,0,-4,-1,-13,0
COc1cc(N(C)C)ccc1C=c1c2ccccc2n2c1cc(-c1ccccc1)[n+]2C,90*,22,-14,-19,5,/
Cc1cccc(OCC(=O)Nc2ccccc2N2CCCCC2)c1,4,8,5,41*,-9,2
Cc1ccc(NC(=O)CSc2nc(N)cc(=O)[nH]2)cc1S(=O)(=O)N1CCCCC1,-1,-2,-6,39*,-4,2
CCn1cc(C(=O)O)c(=O)c2cnc(N3CCN(C(=S)NC(=O)c4ccccc4)CC3)nc21,56*,2,-5,12,-8,3
CC1(c2ccc(Cl)cc2Cl)NC(=O)N(CC(=O)Nc2ccc3[nH]c(=O)[nH]c3c2)C1=O (centres undefined),0,3,-1,54*,-7,0
Cc1ccc(NC(=O)c2cccc(S(=O)(=O)Nc3c(C)n(C)n(-c4ccccc4)c3=O)c2)cc1C,/,/,/,/,-2,/
COc1ccc(/C=C2\SC(=S)N(CCCC(=O)Nc3cc(C)on3)C2=O)cc1OC,0,-4,-3,-13,-7,0
CCOc1cccc(C(=O)Nc2cccc(-c3nnc(-c4ccc(C)cc4)o3)c2)c1,5,0,66*,0,-8,0
C=CCn1c(SCC(=O)N(CCOC)c2c(N)n(CCCC)c(=O)[nH]c2=O)nnc1-c1ccc(Cl)cc1,-1,-3,6,2,-5,1
COc1ccccc1Cc1c(-c2ccco2)nc2ccc(C)cn12,1,2,1,1,/,/
Cc1ccc2nc(Cl)c(/C=N/NC(=O)[C@H]3C[C@@H]3c3ccccc3)cc2c1,4,3,36,40*,-1,1
CCCCn1nnnc1C1(C)CCC(=O)N1CCc1ccc(OC)c(OC)c1 (centres undefined),-2,/,/,2,/,/
CCCCNC(=O)c1nc(C2CCN(S(=O)(=O)c3ccccc3C(F)(F)F)CC2)oc1-c1ccccc1,3,0,-3,3,/,/
SMILES,LMPTP inh,STEP block,DNMT1 inh,SUMO1 PPI mod,Scp1 inh,GRK2 aptamer HTS
COc1ccc(/C=C/C(=O)OCC(=O)NCCc2ccccc2)c(OC)c1,2,-2,-1,-15,-21,0
CCCCN(C(=O)c1ccc(N2C(=O)c3ccccc3C2=O)cc1)c1c(N)n(CC(C)C)c(=O)[nH]c1=O,0,-1,-2,-14,-6,/
O=C(/C=C/c1ccco1)N1CCc2ccccc21,2,3,4,-13,-1,0
COc1ccc(CCn2c(=N)c(C(=O)NCc3ccco3)cc3c(=O)n4ccccc4nc32)cc1OC,27,-1,2,51*,12,/
COc1ccc(S(=O)(=O)c2c(N)n(Cc3ccco3)c3nc4ccccc4nc23)cc1,49*,7,98*,41*,49,0
COC(=O)c1ccc(NC(=O)CCS(=O)(=O)c2ccc(C)cc2)cc1,1,2,1,0,-11,0
COc1cc(C(C2=C(O)CC(C)(C)CC2=O)C2C(=O)CC(C)(C)CC2=O)cc(OC)c1OC (centres undefined),0,0,-1,1,-7,1
CCOC(=O)c1cccc(NC(=S)N2CCN(c3ncc4c(=O)c(C(=O)O)cn(CC)c4n3)CC2)c1,70*,6,1,3,-7,0
O=C(Nc1nnc(C2CCCCC2)s1)C1CC(=O)N(c2ccccc2)C1 (centres undefined),0,2,0,1,-2,1
C#CCNC(=O)C[C@@H]1C[C@@]2(C(=O)OC)CC(C)(C)CC=C2N(CCCCCCCC)C1=O,3,/,/,0,/,/
Brc1ccc2c(c1)-c1ccccc1C1=NCCN12,6,4,53*,1,/,/
COC(=O)[C@]12CCCCC=C1N(CCc1ccc(OC)c(OC)c1)C(=O)[C@H](CC(=O)NCCCCc1ccccc1)C2,0,/,/,0,/,/
O=C1C=C(O)c2c(O)cc(O)c(O)c2C1=O,76*,95*,12,12,47,4
Clc1ccc(N=c2ssnc2Cl)nc1,79*,31,-6,21,-11,1
Cc1noc(C)c1NC(=O)N(C)C[C@H]1Oc2ccc(NC(=O)c3ccncc3)cc2C(=O)N([C@H](C)CO)C[C@@H]1C,-3,-4,9,3,68*,2
CCCS(=O)(=O)NC(=O)C1(C)CCN(C(=O)c2cccc(C(F)(F)F)c2)C1 (centres undefined),-2,-3,1,4,/,/
O=C(O)c1[nH]c2ccccc2c1C(c1ccccc1)c1c(C(=O)O)[nH]c2ccccc12,1,2,2,7,-15,51*
COc1ccc(N2Cc3cccc(C(=O)N4CCOCC4)c3C2=O)cc1,-2,5,0,0,1,2
CCCOC(=O)c1cc(-c2ccc(C=O)o2)ccc1Cl,1,1,11,-15,-7,0
